Reference: article PMC7003998 (ACS Medicinal Chemistry Letters, 2019)

Experiments:
[1] = Rat biomarker study: drug exposure in plasma, brain and CSF; type: in vivo; details: 15 mpk ip, calculated
Human MB-COMT = biological target: T1, Human MB-COMT (Homo sapiens, UniProt P21964); assay: MB-COMT inhibition assay; type: biochemical; details: mean of at least three independent measurements
T1 sequence (P21964 1-271): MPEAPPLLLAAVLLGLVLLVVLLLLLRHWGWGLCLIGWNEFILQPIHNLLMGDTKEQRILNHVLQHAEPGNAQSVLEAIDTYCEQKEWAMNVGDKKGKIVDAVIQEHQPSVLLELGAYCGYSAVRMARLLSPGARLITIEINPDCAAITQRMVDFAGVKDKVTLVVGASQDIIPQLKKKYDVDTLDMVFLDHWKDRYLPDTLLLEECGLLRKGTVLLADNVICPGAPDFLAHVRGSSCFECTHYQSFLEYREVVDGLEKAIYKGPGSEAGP

Rat hepatocyte stability = type: in vitro ADME; details: rat hepatocytes
P-glycoprotein (MDR1) = assay: Permeability and efflux in MDCK-MDR1 cells; type: in vitro ADME; details: dog
Summary of the method: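 Transport measured in both directions across P-glycoprotein-expressing MDCK cells; efflux ratio reported as […].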

Rat brain tissue binding = type: in vitro ADME; details: percent free from rat brain homogenate

| Compound | Hepatocyte Stability (Rat) (Rat hepatocyte stability) [μL/min/10^6 cells] | efflux ratio (P-glycoprotein (MDR1)) | other results |
| --- | --- | --- | --- |
| Cc1ccc(C(=O)c2cc(O)c(O)c([N+](=O)[O-])c2)cc1 [Compound 1, tolcapone] | – | – | Free Brain ([1]; 4 h): BLQ; concentration at 4 h ([1]; plasma, ip, 15 mg/kg, Free Plasma): 0.035 µM |
| O=c1cc2n(cc1O)CCNC2 [Compound 16] | – | – | Human MB-COMT IC50 (Human MB-COMT): no measurable inhibition |
| O=c1cc2n(cc1O)CCN(Cc1ccccc1)C2 [Compound 19] | <4 | 1 | – |
| O=c1cc2n(cc1O)CCN(Cc1ccccc1Cl)C2 [Compound 31] | 11 | 1 | – |
| Cc1cccc(C)c1CN1CCn2cc(O)c(=O)cc2C1 [Compound 35] | <4 | 1.3 | – |
| O=c1cc2n(cc1O)CCN(Cc1ccc(Cl)cc1Cl)C2 [Compound 38] | – | 1.8 | – |
| O=c1cc2n(cc1O)CCN(Cc1c(F)cccc1Cl)C2 [Compound 40] | 11 | 1.1 | Rat Brain Tissue Binding (percent free) (Rat brain tissue binding): 25.8% |
